{"source": "ChEMBL document CHEMBL3585304", "about": "“Synthesis and evaluation of tamoxifen derivatives with a long alkyl side chain as selective estrogen receptor down-regulators” (Bioorg Med Chem, 2015)", "key": {"MCF7 [1]": {"tested_on": "MCF7", "assay": "Reduction in endogenous ERalpha expression in human MCF7 cells at 10 uM after 6 hrs by Western blot analysis", "format": "functional, cell-based", "summary_of_the_method": "(§1)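 MCF-7 cells exposed to compounds (10 µM shown for the chain-length series) for 6 h. Cells lysed in 1% SDS, 0.1 M Tris–HCl pH 7.0, 10% glycerol and boiled 10 min. Protein measured by BCA, and equal amounts run on SDS–PAGE, transferred to PVDF and immunoblotted for endogenous ERα.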"}, "MCF7 [2]": {"tested_on": "MCF7", "assay": "Reduction in endogenous ERalpha expression in human MCF7 cells after 6 hrs by Western blot analysis", "format": "functional, cell-based", "summary_of_the_method": "as §1"}, "MCF7 [3]": {"tested_on": "MCF7", "assay": "Reduction in endogenous ERalpha expression in human MCF7 cells at 0.1 to 1 uM after 6 hrs by Western blot analysis in presence of 10 uM MG132 proteasome inhibitor", "format": "functional, cell-based", "summary_of_the_method": "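MCF-7 cells incubated 6 h with graded compound concentrations, with or without proteasome inhibitor MG132 (10 µM). Lysis in 1% SDS, 0.1 M Tris–HCl pH 7.0, 10% glycerol, then boiling 10 min. BCA protein assay, equal loading on SDS–PAGE, PVDF transfer, and Western blot detection of ERα.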"}, "Estrogen receptor": {"target": "T1, Estrogen receptor (Homo sapiens, UniProt P03372)", "T1 sequence (P03372 whole entry)": "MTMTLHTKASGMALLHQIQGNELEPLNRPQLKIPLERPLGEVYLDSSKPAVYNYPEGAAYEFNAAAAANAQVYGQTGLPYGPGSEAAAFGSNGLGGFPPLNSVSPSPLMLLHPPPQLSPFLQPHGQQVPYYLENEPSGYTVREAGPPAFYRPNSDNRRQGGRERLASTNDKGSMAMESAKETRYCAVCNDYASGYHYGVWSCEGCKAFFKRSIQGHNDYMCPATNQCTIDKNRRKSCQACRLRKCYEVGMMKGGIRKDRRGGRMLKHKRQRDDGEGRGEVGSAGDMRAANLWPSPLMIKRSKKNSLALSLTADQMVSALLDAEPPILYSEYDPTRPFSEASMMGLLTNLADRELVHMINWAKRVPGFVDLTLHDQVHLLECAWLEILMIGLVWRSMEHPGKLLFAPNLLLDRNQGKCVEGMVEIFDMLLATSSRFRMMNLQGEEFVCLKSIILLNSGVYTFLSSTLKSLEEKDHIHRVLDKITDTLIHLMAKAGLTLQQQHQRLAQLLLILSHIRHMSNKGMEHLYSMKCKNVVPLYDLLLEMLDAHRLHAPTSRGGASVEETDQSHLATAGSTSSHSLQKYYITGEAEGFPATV", "assay": "Inhibition of ERalpha (unknown origin) by fluorescence polarization-based competition binding assay"}}, "note": "Calls of active or inactive are those of the source. No cut-off for these calls is given here."}
{"compound": "CC/C(=C(\\c1ccc(O)cc1)c1ccc(OCCNCCCCCCCCCCF)cc1)c1ccccc1", "values": [{"measurement": "inhibition", "setting": "MCF7 [1]", "result": "Active"}, {"measurement": "inhibition", "setting": "MCF7 [2]", "result": "Dose-dependent effect"}, {"measurement": "inhibition", "setting": "MCF7 [3]", "result": "inactive"}, {"measurement": "IC50", "setting": "Estrogen receptor", "result": 0.0034, "unit": "µM"}]}
{"compound": "CC/C(=C(\\c1ccc(O)cc1)c1ccc(OCCNCCCCCCCCCCO)cc1)c1ccccc1", "values": [{"measurement": "inhibition", "setting": "MCF7 [1]", "result": "inactive"}, {"measurement": "IC50", "setting": "Estrogen receptor", "result": 0.21, "unit": "µM"}]}
{"compound": "CCCCCCCCNCCOc1ccc(/C(=C(/CC)c2ccccc2)c2ccc(O)cc2)cc1", "values": [{"measurement": "inhibition", "setting": "MCF7 [1]", "result": "inactive"}, {"measurement": "IC50", "setting": "Estrogen receptor", "result": 0.053, "unit": "µM"}]}
{"compound": "CCCCCCCCCCCCCCCCNCCOc1ccc(/C(=C(/CC)c2ccccc2)c2ccc(O)cc2)cc1", "values": [{"measurement": "inhibition", "setting": "MCF7 [1]", "result": "inactive"}, {"measurement": "IC50", "setting": "Estrogen receptor", "result": 0.0048, "unit": "µM"}]}
{"compound": "CCCCCCCCCCCCCCNCCOc1ccc(/C(=C(/CC)c2ccccc2)c2ccc(O)cc2)cc1", "values": [{"measurement": "inhibition", "setting": "MCF7 [1]", "result": "inactive"}, {"measurement": "IC50", "setting": "Estrogen receptor", "result": 0.011, "unit": "µM"}]}
{"compound": "CCC(=C(c1ccc(O)cc1)c1ccc(OCCN(C)C)cc1)c1ccccc1", "values": [{"measurement": "inhibition", "setting": "MCF7 [1]", "result": "inactive"}]}
{"compound": "CC/C(=C(\\c1ccc(O)cc1)c1ccc(OCCNC)cc1)c1ccccc1", "values": [{"measurement": "inhibition", "setting": "MCF7 [1]", "result": "inactive"}]}
{"compound": "CCCCCCNCCOc1ccc(/C(=C(/CC)c2ccccc2)c2ccc(O)cc2)cc1", "values": [{"measurement": "inhibition", "setting": "MCF7 [1]", "result": "inactive"}, {"measurement": "IC50", "setting": "Estrogen receptor", "result": 0.151, "unit": "µM"}]}
{"compound": "CCCCCCCCCCCCNCCOc1ccc(/C(=C(/CC)c2ccccc2)c2ccc(O)cc2)cc1", "values": [{"measurement": "IC50", "setting": "Estrogen receptor", "result": 0.014, "unit": "µM"}]}
{"compound": "CCCCCCCCCCCCCCCCCCNCCOc1ccc(/C(=C(/CC)c2ccccc2)c2ccc(O)cc2)cc1", "values": [{"measurement": "IC50", "setting": "Estrogen receptor", "result": "> 100", "unit": "µM"}]}
{"compound": "CCCCCCCCCCNCCOc1ccc(/C(=C(/CC)c2ccccc2)c2ccc(O)cc2)cc1", "values": [{"measurement": "inhibition", "setting": "MCF7 [1]", "result": "Active"}, {"measurement": "IC50", "setting": "Estrogen receptor", "result": 0.0036, "unit": "µM"}]}
